ChEMBL document CHEMBL1132655, “Discovery of novel disaccharide antibacterial agents using a combinatorial library approach” (J Med Chem, 1999)
In brackets after ≈: the same amount, converted by molar mass.

Columns and labels:
[1] = The compound was tested for inhibitory activity against PGP30 bacterial cell wall biosynthesis; type: functional, Bacteria
Staphylococcus aureus [2] = experiment: Compound was tested for the inhibition of cell wall biosynthesis and growth against Staphylococcus aureus (ATCC 29213) (sensitive strain); type: functional
In short: (§1)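 Broth microdilution MIC in brain heart infusion medium with 0.1% casamino acids. Log-phase cells were diluted to about 5×10^5 CFU/mL and exposed to compound serially diluted in DMSO (5% final DMSO). OD600 was read in microtiter plates. MIC (µg/mL) was called where [OD600 control − OD600 test]/[OD600 control − OD600 media] × 100 > 90%.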

Enterococcus faecalis [3] = experiment: Compound was tested for the inhibition of cell wall biosynthesis and growth against Enterococcus faecalis (ATCC 29212) (sensitive strain); type: functional; in short: as §1
Enterococcus faecium [4] = experiment: Compound was tested for the inhibition of cell wall biosynthesis and growth against Enterococcus faecium (CL4931) (Vancomycin-resistant); type: functional; in short: as §1
Staphylococcus aureus [5] = experiment: Compound was tested for the inhibition of cell wall biosynthesis and growth against Staphylococcus aureus (ATCC 43300) (Methicillin-resistant); type: functional; in short: as §1
Enterococcus faecalis [6] = experiment: Compound was tested for the inhibition of cell wall biosynthesis and growth against Enterococcus faecalis (CL4877) (Vancomycin-resistant); type: functional; in short: as §1
Enterococcus faecium [7] = experiment: Compound was tested for the inhibition of cell wall biosynthesis and growth against Enterococcus faecium (ATCC51559) (Vancomycin-resistant); type: functional; in short: as §1
Enterococcus faecalis [8] = experiment: Compound was tested for the inhibition of cell wall biosynthesis and growth against Enterococcus faecalis (CL5244) (Vancomycin-resistant); type: functional; in short: as §1
Enterococcus faecalis [9] = experiment: Compound was tested for the inhibition of cell wall biosynthesis and growth against Enterococcus faecalis (ATCC51575) (Vancomycin-resistant); type: functional; in short: as §1
Escherichia coli = experiment: Compound was tested for the inhibition of cell wall biosynthesis and growth against Escherichia coli (BAS849) (super-sensitive permeability mutant of E. coli) (sensitive strain); type: functional
In short: (§2)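 MIC by broth dilution in brain heart infusion medium with 0.1% casamino acids. Log-phase cells diluted to about 5×10^5 CFU/mL and exposed to compound serially diluted in DMSO (5% final DMSO). OD600 read on a plate reader; MIC taken as the concentration giving >90% growth inhibition relative to untreated control, corrected for medium blank.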

Enterococcus faecium [10] = experiment: Compound was tested for the inhibition of cell wall biosynthesis and growth against Enterococcus faecium (ATCC49624) (sensitive strain); type: functional; in short: as §1
[11] = test system: Staphylococcus epidermidis; experiment: Compound was tested for the inhibition of cell wall biosynthesis and growth against Staphylococcus epidermidis (ATCC 12228) (sensitive strain); type: functional; in short: as §2
Enterococcus faecium [12] = experiment: Compound was tested for the inhibition of cell wall biosynthesis and growth against Enterococcus faecium (ATCC49624) (sensitive strain)

For `CN[C@H](CC(C)C)C(=O)N[C@H]1C(=O)N[C@@H](CC(N)=O)C(=O)N[C@H]2C(=O)N[C@H]3C(=O)N[C@H](C(=O)N[C@H](C(=O)O)c4cc(O)cc(O)c4-c4cc3ccc4O)[C@H](O)c3ccc(c(Cl)c3)Oc3cc2cc(c3O[C@@H]2O[C@H](CO)[C@@H](O)[C@H](O)[C@H]2O[C@H]2C[C@](C)(N)[C@H](O)[C@H](C)O2)Oc2ccc(cc2Cl)[C@H]1O` [VANCOMYCIN], the IC50 [1] was 5.2 µg/mL (≈ 3.59 µM), the MIC (Staphylococcus aureus [2]) was 3.13 µg/mL (≈ 2.16 µM) and the MIC (Enterococcus faecalis [3]) was 6.25 µg/mL (≈ 4.31 µM). The MIC (Enterococcus faecium [4]) was > 125 µg/mL, the MIC (Staphylococcus aureus [5]) was 3.13 µg/mL (≈ 2.16 µM) and the MIC (Enterococcus faecalis [6]) was > 125 µg/mL. The MIC (Enterococcus faecium [7]) was > 125 µg/mL, the MIC (Enterococcus faecalis [8]) was 15.6 µg/mL (≈ 10.8 µM) and the MIC (Enterococcus faecalis [9]) was > 125 µg/mL. For the same compound, the MIC (Escherichia coli) was 0.78 µg/mL (≈ 0.538 µM), the MIC (Enterococcus faecium [10]) was 0.78 µg/mL (≈ 0.538 µM) and the MIC [11] was 3.13 µg/mL (≈ 2.16 µM).
Work on `CCCCCCCCCCCCCCC(OP(=O)(O)OC1OC(C(N)=O)C(OC)C(NC(=O)Nc2ccc(Cl)c(C(F)(F)F)c2)C1OC1OC(CO)C(O)C(O)C1NC(=O)c1cccc(C(F)(F)F)c1)C(=O)O` (stereo unspecified) yielded an IC50 [1] of 9.2 µg/mL (≈ 8.4 µM), an MIC (Staphylococcus aureus [2]) of 6.25 µg/mL (≈ 5.71 µM) and an MIC (Enterococcus faecalis [3]) of 3.12 µg/mL (≈ 2.85 µM). It also gave an MIC (Enterococcus faecium [4]) of 6.25 µg/mL (≈ 5.71 µM), an MIC (Staphylococcus aureus [5]) of 3.12 µg/mL (≈ 2.85 µM) and an MIC (Enterococcus faecalis [6]) of 3.12 µg/mL (≈ 2.85 µM). It also gave an MIC (Enterococcus faecium [7]) of 3.12 µg/mL (≈ 2.85 µM), an MIC (Enterococcus faecalis [8]) of 6.25 µg/mL (≈ 5.71 µM) and an MIC (Enterococcus faecalis [9]) of 6.25 µg/mL (≈ 5.71 µM). For the same compound, the MIC (Escherichia coli) was > 25 µg/mL, the MIC (Enterococcus faecium [10]) was 3.12 µg/mL (≈ 2.85 µM) and the MIC [11] was 6.25 µg/mL (≈ 5.71 µM).
Compound `CCCCCCCCCCCCO[C@H](COP(=O)(O)OC1OC(C(N)=O)C(OC)C(NC(=O)Nc2ccc(Cl)c(C(F)(F)F)c2)C1OC1OC(CO)C(O)C(O)C1NC(=O)c1ccccc1)C(=O)O` (stereo partly specified) has an IC50 [1] of 6.8 µg/mL (≈ 6.61 µM), an MIC (Staphylococcus aureus [2]) of 12.5 µg/mL (≈ 12.1 µM) and an MIC (Enterococcus faecium [12]) of 12.5 µg/mL (≈ 12.1 µM). For the same compound, the MIC (Enterococcus faecalis [3]) was 12.5 µg/mL (≈ 12.1 µM), the MIC (Enterococcus faecium [4]) was 25 µg/mL (≈ 24.3 µM) and the MIC (Staphylococcus aureus [5]) was 25 µg/mL (≈ 24.3 µM). The MIC (Enterococcus faecalis [6]) was 6.25 µg/mL (≈ 6.07 µM), the MIC (Enterococcus faecium [7]) was 12.5 µg/mL (≈ 12.1 µM) and the MIC (Enterococcus faecalis [8]) was 12.5 µg/mL (≈ 12.1 µM). For the same compound, the MIC (Enterococcus faecalis [9]) was 25 µg/mL (≈ 24.3 µM), the MIC (Escherichia coli) was 25 µg/mL (≈ 24.3 µM) and the MIC [11] was 12.5 µg/mL (≈ 12.1 µM).
`CCCCCCCCCCCCOP(=O)(O)OC1OC(C(N)=O)C(OC)C(NC(=O)Nc2ccc(Cl)c(C(F)(F)F)c2)C1OC1OC(CO)C(O)C(O)C1NC(=O)c1cccc(C(F)(F)F)c1` (stereo unspecified) gave an IC50 [1] of 8.2 µg/mL (≈ 8.12 µM), an MIC (Staphylococcus aureus [2]) of 6.25 µg/mL (≈ 6.19 µM) and an MIC (Enterococcus faecalis [3]) of 6.25 µg/mL (≈ 6.19 µM). For the same compound, the MIC (Enterococcus faecium [4]) was 6.25 µg/mL (≈ 6.19 µM), the MIC (Staphylococcus aureus [5]) was 6.25 µg/mL (≈ 6.19 µM) and the MIC (Enterococcus faecalis [6]) was 3.12 µg/mL (≈ 3.09 µM). For the same compound, the MIC (Enterococcus faecium [7]) was 6.25 µg/mL (≈ 6.19 µM), the MIC (Enterococcus faecalis [8]) was 6.25 µg/mL (≈ 6.19 µM) and the MIC (Enterococcus faecalis [9]) was 6.25 µg/mL (≈ 6.19 µM). It also gave an MIC (Escherichia coli) of 12.5 µg/mL (≈ 12.4 µM), an MIC (Enterococcus faecium [10]) of 6.25 µg/mL (≈ 6.19 µM) and an MIC [11] of 6.25 µg/mL (≈ 6.19 µM).
In the case of `CCCCCCCCCCCCO[C@H](COP(=O)(O)OC1OC(C(N)=O)C(O)C(NC(=O)Nc2ccc(OC(F)(F)F)cc2)C1OC1OC(CO)C(O)C(O)C1NC(=O)c1cccc(C(F)(F)F)c1)C(=O)O` (stereo partly specified), the IC50 [1] is reported as 9.2 µg/mL (≈ 8.64 µM), the MIC (Staphylococcus aureus [2]) is reported as 6.25 µg/mL (≈ 5.87 µM) and the MIC (Enterococcus faecalis [3]) is reported as 6.25 µg/mL (≈ 5.87 µM). It also gave an MIC (Enterococcus faecium [4]) of 6.25 µg/mL (≈ 5.87 µM), an MIC (Staphylococcus aureus [5]) of 6.25 µg/mL (≈ 5.87 µM) and an MIC (Enterococcus faecalis [6]) of 6.25 µg/mL (≈ 5.87 µM). For the same compound, the MIC (Enterococcus faecium [7]) was 12.5 µg/mL (≈ 11.7 µM), the MIC (Enterococcus faecalis [8]) was 6.25 µg/mL (≈ 5.87 µM) and the MIC (Enterococcus faecalis [9]) was 25 µg/mL (≈ 23.5 µM). The MIC (Escherichia coli) was > 25 µg/mL, the MIC (Enterococcus faecium [10]) was 6.25 µg/mL (≈ 5.87 µM) and the MIC [11] was 6.25 µg/mL (≈ 5.87 µM).
`CCCCCCCCCCCCO[C@H](COP(=O)(O)OC1OC(C(N)=O)C(O)C(NC(=O)Nc2ccc(Cl)c(C(F)(F)F)c2)C1OC1OC(CO)C(O)C(O)C1NC(=O)c1cccc(C(F)(F)F)c1)C(=O)O` (stereo partly specified) gave an IC50 [1] of 10.6 µg/mL (≈ 9.78 µM), an MIC (Staphylococcus aureus [2]) of 12.5 µg/mL (≈ 11.5 µM) and an MIC (Enterococcus faecalis [3]) of 3.12 µg/mL (≈ 2.88 µM). It also gave an MIC (Enterococcus faecium [4]) of 6.25 µg/mL (≈ 5.77 µM), an MIC (Staphylococcus aureus [5]) of 12.5 µg/mL (≈ 11.5 µM) and an MIC (Enterococcus faecalis [6]) of 3.13 µg/mL (≈ 2.89 µM). It also gave an MIC (Enterococcus faecium [7]) of 6.25 µg/mL (≈ 5.77 µM), an MIC (Enterococcus faecalis [8]) of 3.13 µg/mL (≈ 2.89 µM) and an MIC (Enterococcus faecalis [9]) of 12.5 µg/mL (≈ 11.5 µM). It also gave an MIC (Escherichia coli) of 12.5 µg/mL (≈ 11.5 µM), an MIC (Enterococcus faecium [10]) of 6.25 µg/mL (≈ 5.77 µM) and an MIC [11] of 12.5 µg/mL (≈ 11.5 µM).
For `CCCCCCCCCCCCOP(=O)(O)OC1OC(C(N)=O)C(O)C(NC(=O)Nc2ccc(Cl)c(C(F)(F)F)c2)C1OC1OC(CO)C(O)C(O)C1NC(=O)c1cccc(C(F)(F)F)c1` (stereo unspecified), the IC50 [1] was 15.4 µg/mL (≈ 15.5 µM), the MIC (Staphylococcus aureus [2]) was 6.25 µg/mL (≈ 6.28 µM) and the MIC (Enterococcus faecalis [3]) was 3.12 µg/mL (≈ 3.13 µM). For the same compound, the MIC (Enterococcus faecium [4]) was 3.13 µg/mL (≈ 3.14 µM), the MIC (Staphylococcus aureus [5]) was 6.25 µg/mL (≈ 6.28 µM) and the MIC (Enterococcus faecalis [6]) was 3.13 µg/mL (≈ 3.14 µM). The MIC (Enterococcus faecium [7]) was 12.5 µg/mL (≈ 12.6 µM), the MIC (Enterococcus faecalis [8]) was 3.13 µg/mL (≈ 3.14 µM) and the MIC (Enterococcus faecalis [9]) was 12.5 µg/mL (≈ 12.6 µM). It also gave an MIC (Escherichia coli) of 12.5 µg/mL (≈ 12.6 µM), an MIC (Enterococcus faecium [10]) of 12.5 µg/mL (≈ 12.6 µM) and an MIC [11] of 12.5 µg/mL (≈ 12.6 µM).
`C=C(C/C=C(\C)CCC=C(C)C)CCC(C)(C)/C=C/CC/C(C)=C\CO[C@H](COP(=O)(O)O[C@H]1O[C@@H](C(N)=O)[C@@](C)(O)[C@H](OC(N)=O)[C@@H]1O[C@@H]1O[C@@H](CO[C@@H]2O[C@@H](CO)[C@@H](O)[C@H](O)[C@@H]2O)[C@@H](O[C@@H]2O[C@@H](C)[C@@H](O[C@@H]3O[C@@H](C(=O)NC4=C(O)CCC4=O)[C@H](O)[C@H](O)[C@@H]3O)[C@H](O)[C@@H]2NC(C)=O)[C@@H](O)[C@@H]1NC(C)=O)C(=O)O` [MOENOMYCIN] showed an IC50 [1] of 0.025 µg/mL (≈ 0.0158 µM), an MIC (Staphylococcus aureus [2]) of 0.05 µg/mL (≈ 0.0316 µM) and an MIC (Enterococcus faecalis [3]) of 0.078 µg/mL (≈ 0.0493 µM). It also gave an MIC (Enterococcus faecium [4]) of 0.39 µg/mL (≈ 0.246 µM), an MIC (Staphylococcus aureus [5]) of 0.062 µg/mL (≈ 0.0392 µM) and an MIC (Enterococcus faecalis [6]) of 0.062 µg/mL (≈ 0.0392 µM). It also gave an MIC (Enterococcus faecium [7]) of 1.56 µg/mL (≈ 0.986 µM), an MIC (Enterococcus faecalis [8]) of 0.062 µg/mL (≈ 0.0392 µM) and an MIC (Enterococcus faecalis [9]) of 0.062 µg/mL (≈ 0.0392 µM). The MIC (Escherichia coli) was 0.025 µg/mL (≈ 0.0158 µM), the MIC (Enterococcus faecium [10]) was > 200 µg/mL and the MIC [11] was 0.025 µg/mL (≈ 0.0158 µM).
